# Sampled rows, rich in hits. Any-hit rate of the full collection: about 1.1%.
# PMI act satM6P = human PMI activators, high substrate, primary screen, biochemical, fluorescence intensity, near-saturating mannose 6-phosphate | coupled PMI enzyme assay, resazurin fluorescence, 20 min; active compounds read high; 1 = untreated enzyme, 0 = substrate-free blank | AID 1216, 2008 | 190,000 tested, 0.34% active | Mannose-6-phosphate isomerase (Homo sapiens), P34949 | activation factor at 20 µM;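 active = activation factor of 2 or more at 20 µM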
# Target sequence (P34949 whole entry, looked up): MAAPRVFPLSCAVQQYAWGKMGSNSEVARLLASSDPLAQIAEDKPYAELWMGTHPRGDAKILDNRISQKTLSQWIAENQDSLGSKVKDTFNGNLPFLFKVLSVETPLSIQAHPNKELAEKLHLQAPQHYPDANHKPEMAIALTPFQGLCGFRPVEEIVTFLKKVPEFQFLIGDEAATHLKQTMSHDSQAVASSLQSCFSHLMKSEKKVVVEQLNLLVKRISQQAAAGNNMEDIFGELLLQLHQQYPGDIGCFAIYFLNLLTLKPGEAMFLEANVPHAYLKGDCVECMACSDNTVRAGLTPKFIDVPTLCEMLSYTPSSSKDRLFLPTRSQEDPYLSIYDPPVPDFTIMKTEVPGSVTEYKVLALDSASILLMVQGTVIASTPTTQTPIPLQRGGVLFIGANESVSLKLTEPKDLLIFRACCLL
#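 Material: human phosphomannose isomerase with PGI, G6PDH, diaphorase coupling enzymes; amount: PMI at 15 ng/mL final; also added: Mannose-6-phosphate 1.0 mM (near-saturating) plus 0.22 mM NADP+; incubation: enzyme reaction with compound 20 min at room temperature; signal: resorufin fluorescence (Ex 544/Em 590 nm) from resazurin via diaphorase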
# PMI act = activators of human PMI, primary screen, biochemical, fluorescence intensity, near-Km mannose 6-phosphate | Mannose-6-phosphate isomerase (Homo sapiens), P34949 | purified human PMI, coupled resazurin fluorescence, 20 min; active compounds read high; 1 = vehicle control, 0 substrate-free wells | activation factor at 20 µM | 190,000 tested, 0.005% active | AID 1214, 2008;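 active = activation factor of 2 or more at 20 µM, relative to plate controls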
# Diaphorase act = compounds boosting diaphorase resazurin reduction – biochemical, uHTS, resorufin fluorescence, counter-screen for diaphorase-coupled primary assays, primary screen; Diaphorase/resazurin coupled assay, 16 min; active compounds read high; 1 = vehicle wells, 0 = NADH-free wells; activation factor at 20 µM; 190,000 tested, 0.005% active; AID 1229, 2008;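 active = diaphorase activity raised at least twofold by the compound at 20 µM; inactive = activation factor below 2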
#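 test system = bacterial diaphorase enzyme (C. kluyveri) | quantity = enzyme 0.07 U/mL final | reagent = NADH substrate 0.114 mM plus resazurin dye 0.1 mM, final | incubation = 16 min enzyme reaction, ambient temperature | buffer or medium = HEPES pH 7.4 buffer with MgCl2 and Tween 20 | signal = fluorescence of resorufin, 544 nm excitation, 590 nm emission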
# G6PDH counter = L. mesenteroides G6PDH inhibitors, counter-screen for G6PDH-coupled screening assays, biochemical, Leuconostoc mesenteroides enzyme; glucose-6-phosphate dehydrogenase [Leuconostoc mesenteroides]; Purified L. mesenteroides G6PDH, diaphorase/resazurin coupled fluorescence, 45 min; inhibition, % at 5 µM; 200,000 tested, 0.12% active; in the data active = inhibition above about 50%
# Diaph inh CS = diaphorase inhibitors and chemical oxidizers, primary screen, counter-screen for diaphorase-coupled primary assays, biochemical, uHTS, resorufin fluorescence; diaphorase resazurin-to-resorufin fluorescence, NADH, 16 min; bacterial (C. kluyveri) enzyme, not human; inhibition, % at 20 µM; 190,000 tested, 0.69% active; AID 1217, 2008;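 active = primary screen inhibition at 20 µM above a set limit, cut at about 50% in these data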;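 note: plate controls were DMSO with full reaction for no effect and wells lacking NADH for full effect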
#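 System: Diaphorase enzyme from Clostridium kluyveri | Amount: Enzyme working solution with 0.14 U/mL diaphorase | Benchmarks: No-NADH positive control and DMSO neutral control | Signal: Fluorescence of resorufin formed from resazurin, Ex 544/Em 590 nm | Schedule: 16-min room-temperature incubation before reading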
# Active calls of the source: *; . = no result given.
SMILES,PMI act satM6P,PMI act,Diaphorase act,G6PDH counter,Diaph inh CS
O=C(c1ccc(F)cc1)N(c1ccccn1)C1CCCCC1,1,1,1.1,12,-14
CC1=NN(c2ccc(Cl)cc2)C(=O)C1,1.1,1.3,1,4,0
COc1cccc2cc(C(=O)Nc3ccc(F)cc3)c(=Nc3ccc(C(=O)O)cc3)oc12,1.1,1,0.4,0,62*
CC1(C)C2C/C(=N\O)C(C)(/[N+]([O-])=C/c3cccc([N+](=O)[O-])c3)CC21 (stereo unspecified),0.9,0.9,0.8,10,24
CC1(CC(=O)N/N=C/c2cc([N+](=O)[O-])c(O)cc2O)OCCO1,1.4,1.1,0.4,-7,60*
O=C(NNC(=S)NC(=O)C12CC3CC(CC(C3)C1)C2)c1ccncc1,1.1,1,0.5,1,51*
COc1ccccc1CNN,2.2*,1.6,0.8,2,17
COc1ccc(Nc2ccc3nnc(-c4ccc(Br)cc4)n3n2)cc1,1.1,1,0.9,-1,5
Cc1ccc(C)c(S(=O)(=O)Nc2ccc(C(N)=O)cc2)c1,0.9,0.9,0.4,12,57*
O=C(c1cccs1)N1CCc2c([nH]c3ccccc23)C1c1ccccn1 (stereo unspecified),0.7,0.8,0.5,12,50*
O=C(Oc1ccc([N+](=O)[O-])cc1)c1cncc(Br)c1,1.1,1.1,0.9,1,6
Cc1sc2ncn(CC(=O)NCC3COc4ccccc4O3)c(=O)c2c1S(=O)(=O)N1CCCCC1 (stereo unspecified),1.1,1.1,1,3,0
CC(=O)Nc1ccc(NC(=O)CN(c2cccc([N+](=O)[O-])c2)S(C)(=O)=O)cc1,1,1,0.9,6,6
COc1ccccc1C(=O)C1Nc2ccccc2-c2nnc(SC)nc2O1 (stereo unspecified),2.5*,1.7,0.7,5,26
CCOC(=O)c1c(NC(=O)CSc2nnc3c(Cl)cc(Cl)cn23)sc2c1CCC2,0.7,0.7,0.3,-20,69*
CC(=O)Nc1ccc(S(=O)(=O)Nc2nc3ccccc3nc2N2CCCC2)cc1,1.1,1,0.5,-3,50*
O=C(O)c1cn[nH]c1-c1cccc([N+](=O)[O-])c1,1,1.2,0.9,2,9
COc1cc2nc(=S)n3[nH]c(CCn4nc(C)cc4C)nc3c2cc1OC,0.8,0.8,0.1,17,92*
N#CCCN/N=C(\Cc1nc2ccccc2[nH]1)c1ccccc1,1,1,0.8,-4,20
CCC(=O)NNc1ccc(Br)cc1,2.8*,2*,1,7,-2
COc1cc(CNCCNC(=O)c2nonc2N)ccc1OCc1ccc(Cl)cc1,0.9,0.9,1.1,13,-10
CC1N(O)C(c2ccc(Cl)cc2Cl)N(O)C1(C)C (stereo unspecified),2*,1.8,1,10,2
O=C1c2c(O)cc(O)cc2O[C@H](c2ccc(O)c(O)c2)[C@@H]1O,0.9,0.5,0.5,36,54*
COc1ccc(OC)c(NC(=O)c2cccnc2Sc2ccccc2)c1,0.9,0.9,0.9,-2,8
CC1OC(OCC2OC(Oc3c(-c4ccc(O)cc4)oc4cc(O)cc(O)c4c3=O)C(O)C(O)C2O)C(O)C(O)C1O (stereo unspecified),0.8,1,0.9,16,12
SMILES,PMI act satM6P,PMI act,Diaphorase act,G6PDH counter,Diaph inh CS
Cc1ccc(NC(=O)C(C)C(=O)Nc2ccc(C)cc2)cc1,1.1,1.1,1,5,-4
Cc1cc2cc(C(c3nnnn3Cc3ccccc3)N3CCc4ccccc43)c(=O)[nH]c2cc1C (stereo unspecified),0.8,0.6,0.6,20,42
COC(=O)c1ccc(N2NC(=O)/C(=C/c3ccc(-c4ccc(Cl)c(C(=O)O)c4)o3)C2=O)cc1,0.9,1,0.3,0,74*
O=C(c1ccc2nc(-c3ccco3)c(-c3ccco3)nc2c1)N1CCN(c2ncccn2)CC1,0.7,0.9,0.3,27,66*
CC(=O)c1ccc2c(c1)C1C=CCC1C(c1ccncc1)N2 (stereo unspecified),0.8,1.1,0.8,7,20
COc1cc(CN2CCN(S(=O)(=O)c3ccc(NC(C)=O)cc3)CC2)cc(OC)c1O,0.5,0.8,0.6,52*,43
CSc1nc(-c2ccccc2)[nH]c(=S)c1C(C)=O,1.1,1,0.3,-2,73*
CCCCOc1cccc(C(=O)NC(=S)Nc2ccc(Cl)c(C(=O)O)c2)c1,1,1,0.4,1,62*
Cc1nc2sccc2c(=O)n1N,1.1,1.1,1,3,0
O=C(O)COc1ccccc1C(Nc1cccnc1)c1cc(Cl)c2cccnc2c1O (stereo unspecified),0.7,0.7,0.4,23,61*
C=CCOC(=O)C1=C[C@H](c2ccc(Br)cc2)[C@@H](CCCO)[C@H](OCC)O1,0.9,0.8,0.4,9,55*
CC(C)NCCCCOc1ccc(Br)cc1Cl,1.1,1,1.1,11,-8
O=C(Cc1ccc(Br)cc1)NC1CCSC1=O (stereo unspecified),1.1,1.1,0.9,-2,8
CCSc1nnc(CNC(=O)C23CC4CC(CC(C4)C2)C3)n1C1CCCCC1,1,1,1,-4,4
CC(=O)c1ccc2noc(-c3ccc(F)cc3)c2c1,2.1*,1.7,0.9,1,14
O=C(O)c1cccc(N/N=C/c2sc(N3CCOCC3)nc2-c2ccccc2)c1,2.5*,1.6,0.9,0,9
O=c1c2cn[nH]c2[nH]c(=S)n1-c1ccccc1,1,1,0.4,7,61*
O=C(O)c1c2c(nc3ccccc13)/C(=C/c1ccc(O)cc1)CC2,1,1.2,0.3,1,69*
Cc1ccc(-n2c(O)c(C=NC3CCS(=O)(=O)C3)c3ccccc3c2=O)cc1C (stereo unspecified),0.9,0.8,0.8,0,25
Cc1ccc2c(c1)C1C=CCC1C(C(=O)O)N2 (stereo unspecified),1.8,1.5,0.4,2,63*
Cc1cccc(OCC(=O)N/N=C/c2ccc(N(C)C)cc2)c1,0.9,0.9,0.4,10,55*
Cc1ccc(-n2c(C)cc(/C=N/NC(=O)CC3(C)OCCO3)c2C)c(C)c1,0.9,0.9,0.9,4,10
O=C(/C=C\c1ccccc1OC(=O)c1ccccc1F)c1cc2ccccc2o1,1,0.9,0.9,-29,5
COc1ccc([N+](=O)[O-])cc1NC(=O)CCSCCc1ccccn1,1.1,1.1,1,7,-2
CN(Cc1nc(Cc2ccccc2F)no1)Cc1cccc2ncccc12,0.9,0.9,0.9,51*,13
